Active and inactive are the calls of the source. No cut-off for these calls is given here.
How the values were obtained:
[1] = Antifibrotic activity against human LX2 cells assessed as reduction in cell growth measured after 48 hrs by MTT assay; assay type: functional, cell-based; conditions: LX-2, 48 h
How it was run: (§1)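 Cells grown at 37 °C in 5% CO2. MCF-7, A549 and HT-29 cells were kept in RPMI 1640 with 10% FBS and pen/strep. HepG2, A375, NRK-49F and LX-2 cells were kept in high-glucose DMEM with 10% FBS and pen/strep. HLF-1 cells were kept in DMEM/F-12 (1:1) with 10% FBS. Cells seeded for exponential growth, exposed to a concentration range for 48 h, then MTT added for 4 h at 37 °C. Formazan dissolved in DMSO, absorbance read at 490 nm, IC50 fitted.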

A-375 [2] = assay: Antiproliferative activity against human A375 cells assessed as reduction in cell growth measured after 48 hrs by MTT assay; assay type: functional, cell-based; conditions: A-375, 48 h; how it was run: as §1
A549 = assay: Antiproliferative activity against human A549 cells assessed as reduction in cell growth measured after 48 hrs by MTT assay; assay type: functional, cell-based; conditions: A549, 48 h; how it was run: as §1
HepG2 = assay: Antiproliferative activity against human HepG2 cells assessed as reduction in cell growth measured after 48 hrs by MTT assay; assay type: functional, cell-based; conditions: HepG2, 48 h; how it was run: as §1
MCF7 = assay: Antiproliferative activity against human MCF7 cells assessed as reduction in cell growth measured after 48 hrs by MTT assay; assay type: functional, cell-based; conditions: MCF7, 48 h; how it was run: as §1
[3] = biological target: T1, Bromodomain-containing protein 4 (Homo sapiens, UniProt O60885); assay: Inhibition of biotinylated H4 K5,8,12,16Ac peptide binding to GST-tagged BRD4 bromodomain1 (unknown origin) measured after 60 mins by AlphaScreen assay
[4] = biological target: T1, Bromodomain-containing protein 4; assay: Inhibition of biotinylated H4 K5,8,12,16Ac peptide binding to GST-tagged BRD4 bromodomain2 (unknown origin) at 100 uM measured after 60 mins by AlphaScreen assay relative to control
How it was run: (§2)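 AlphaScreen proximity assay measuring binding of the tetra-acetylated (K5,8,12,16Ac) biotinylated histone H4 peptide to recombinant BRD4 BD1 or BD2. Buffer was 50 mM HEPES with BSA, at 1% DMSO in the 10X compound dilutions. Compound, bromodomain, peptide and histidine-conjugated acceptor beads were incubated 60 min at room temperature. Streptavidin donor beads were then added for 30 min in the dark, and the endpoint Alpha signal read. Inhibition taken at 100 µM, mean of three independent experiments.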

[5] = Antifibrotic activity against human HLF1 cells assessed as reduction in cell growth measured after 48 hrs by MTT assay; assay type: functional, cell-based; conditions: HLF1, 48 h; how it was run: as §1
NRK-49F = assay: Antifibrotic activity against rat NRK-49F cells assessed as reduction in cell growth measured after 48 hrs by MTT assay; assay type: functional, cell-based; how it was run: as §1
HT-29 = assay: Antiproliferative activity against human HT-29 cells assessed as reduction in cell growth measured after 48 hrs by MTT assay; assay type: functional, cell-based; conditions: HT-29, 48 h; how it was run: as §1
[6] = biological target: T1, Bromodomain-containing protein 4; assay: Inhibition of biotinylated H4 K5,8,12,16Ac peptide binding to GST-tagged BRD4 bromodomain1 (unknown origin) at 100 uM measured after 60 mins by AlphaScreen assay relative to control; how it was run: as §2
[7] = biological target: T1, Bromodomain-containing protein 4; assay: Inhibition of BRD4 in human HLF1 cells assessed as reduction in collagen-1 mRNA expression at 1 uM measured after 24 hrs by RT-PCR analysis; assay type: cell-based
How it was run: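 HLF-1 cells (2.5 × 10^5 per well) were treated for 24 h. Total RNA was extracted, reverse-transcribed to cDNA, and collagen I transcript measured by quantitative RT-PCR.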

[8] = Selectivity index, ratio of IC50 for cytotoxicity against human LO2 cells to IC50 for antifibrotic activity against human LX2 cells
[9] = biological target: T1, Bromodomain-containing protein 4; assay: Inhibition of BRD4 in human HLF1 cells assessed as reduction in collagen-1 protein expression measured after 24 hrs by Western blot analysis; assay type: cell-based
How it was run: (§3)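 Cells (2.5 × 10^5 per well; A375 for c-Myc, HLF-1 for collagen I) were treated for 24 h and lysed on ice. Lysate was clarified at 12,000g for 15 min at 4 °C and protein measured by BCA. 20–40 µg was run on SDS-PAGE and blotted to PVDF, then blocked in 5% milk. Primary antibodies (c-Myc or collagen I, β-actin loading control) overnight, secondary antibody 1 h, fluorescent detection.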

A-375 [10] = assay: Induction of apoptosis in human A375 cells at 10 uM measured after 24 hrs by Annexin V-FITC/propidium iodide staining based fluorescence microscopic analysis; assay type: functional, cell-based
L02 = assay: Cytotoxicity against human LO2 cells assessed as reduction in cell growth measured after 24 hrs by MTT assay; assay type: cell-based; conditions: L02, 24 h
[11] = biological target: T1, Bromodomain-containing protein 4; assay: Inhibition of BRD4 in human A375 cells assessed as reduction in c-MYC protein expression measured after 24 hrs by Western blot analysis; assay type: cell-based; how it was run: as §3

SMILES | IC50 [1] [µM] | IC50 (A-375 [2]) [µM] | IC50 (A549) [µM] | IC50 (HepG2) [µM] | IC50 (MCF7) [µM] | IC50 [3] [µM] | inhibition [4] [%] | IC50 [5] [µM] | IC50 (NRK-49F) [µM] | IC50 (HT-29) [µM] | inhibition [6] [%] | inhibition [7] | Ratio IC50 [8] | inhibition [9] | Activity (A-375 [10]) | IC50 (L02) [µM] | inhibition [11]
COc1ccc(-c2nc(=O)n(Cc3c(C)noc3C)c3sc4c(c23)CCC(C(C)(C)C)C4)cc1 (configuration not stated) | 12.9 | 14.2 | 18.9 | 15.1 | 10.4 | 11.4 | 42.2 | 14.1 | 22.2 | 13 | – | – | – | – | – | – | –
Cc1noc(C)c1Cn1c(=O)nc(-c2ccc(F)cc2)c2c3c(sc21)CC(C(C)(C)C)CC3 (configuration not stated) | 17.3 | 14.2 | 49.9 | 63.7 | 33.3 | 3.6 | 33.2 | 14.5 | 23.3 | 10.7 | – | – | – | – | – | – | –
Cc1noc(C)c1Cn1c(=O)nc(-c2cccc(Cl)c2)c2c3c(sc21)CC(C(C)(C)C)CC3 (configuration not stated) | 15.3 | 15.9 | 18.9 | 3.6 | 25.7 | 3.1 | 52.3 | 12.8 | 8.5 | 19.7 | – | – | – | – | – | – | –
Cc1noc(C)c1Cn1c(=O)nc(-c2ccccc2)c2c3c(sc21)CC(C)(C)CC3 | > 300 | – | – | – | – | – | 44.9 | – | – | – | 86.6 | – | – | – | – | – | –
Cc1noc(C)c1COc1nc(-c2ccc(Cl)c(Cl)c2)c2c3c(sc2n1)CC(C(C)(C)C)CC3 (configuration not stated) | > 300 | – | – | – | – | – | 9.3 | – | – | – | 32.6 | – | – | – | – | – | –
Cc1noc(C)c1Cn1c(=O)nc(-c2ccccc2)c2c3c(sc21)CCC3 | > 300 | – | – | – | – | – | 19.8 | – | – | – | 23 | – | – | – | – | – | –
Cc1noc(C)c1Cn1c(=O)nc(-c2ccc(Cl)cc2)c2c3c(sc21)CC(c1ccccc1)CC3 (configuration not stated) | 28.8 | – | – | – | – | 6 | 15.1 | – | – | – | – | – | – | – | – | – | –
Cc1noc(C)c1Cn1c(=O)nc(-c2ccc(Cl)c(Cl)c2)c2c3c(sc21)CC(C(C)(C)C)CC3 (configuration not stated) | 9.1 | 4.9 | 24.5 | 14.5 | 16.6 | 0.56 | 29.9 | 13.6 | 16 | 19.4 | – | Active | 3.6 | Dose-dependent effect | Active | 33.2 | Dose-dependent effect
COC(=O)C1CCc2c(sc3c2c(-c2ccccc2)nc(=O)n3Cc2c(C)noc2C)C1 (configuration not stated) | > 300 | – | – | – | – | – | 9 | – | – | – | 19 | – | – | – | – | – | –
CC(C)(C)C1CCc2c(sc3c2c(-c2ccccc2)nc(=O)n3Cc2cnc(Cl)s2)C1 (configuration not stated) | 4.2 | 14.7 | 31.9 | 2.4 | > 100 | 22.7 | 28.3 | 7.6 | 6 | 54.4 | – | – | – | – | – | – | –
Cc1noc(C)c1Cn1c(=O)nc(-c2ccccc2Cl)c2c3c(sc21)CC(C(C)(C)C)CC3 (configuration not stated) | 11.3 | 11.1 | 16.6 | 30 | 69.2 | 1.6 | 39.5 | 12 | 17.2 | 19.2 | – | – | – | – | – | – | –
CCc1c(C)sc2c1c(-c1ccccc1)nc(=O)n2Cc1c(C)noc1C | > 300 | – | – | – | – | – | 17.8 | – | – | – | 9.5 | – | – | – | – | – | –
CC(=O)C(C)n1c(=O)nc(-c2ccccc2)c2c3c(sc21)CCCC3 (configuration not stated) | > 300 | – | – | – | – | – | 13.6 | – | – | – | 30 | – | – | – | – | – | –
COC(=O)c1ccc(-c2nc(=O)n(Cc3c(C)noc3C)c3sc4c(c23)CCC(C(C)(C)C)C4)cc1 (configuration not stated) | 19.6 | 8.7 | 19.3 | 12.8 | 38.6 | 1.5 | 49.7 | 6.6 | 8.1 | 17.8 | – | – | – | – | – | – | –
COc1ccc(-c2nc(=O)n(Cc3c(C)noc3C)c3sc4c(c23)CCN(C(C)C)C4)cc1 | 101 | – | – | – | – | – | 66.6 | – | – | – | 82.9 | – | – | – | – | – | –
COc1ccc(-c2nc(=O)n(Cc3cnc(Cl)s3)c3sc4c(c23)CCC(C(C)(C)C)C4)cc1 (configuration not stated) | 12.4 | 6.5 | 95.1 | 14.5 | > 100 | 18.5 | 57.2 | 14.6 | 11.2 | 98 | – | – | – | – | – | – | –
CC(=O)Cn1c(=O)nc(-c2ccccc2)c2c3c(sc21)CCCC3 | > 300 | – | – | – | – | – | 17.2 | – | – | – | 23.7 | – | – | – | – | – | –
CC(C)(C)C1CCc2c(sc3c2c(-c2ccccc2)nc(=O)n3Cc2ncccn2)C1 (configuration not stated) | 152 | – | – | – | – | – | 66.6 | – | – | – | 70.4 | – | – | – | – | – | –
CC(C)(C)C1CCc2c(sc3c2c(-c2ccc(Cl)cc2)nc(=O)n3Cc2cnc(Cl)s2)C1 (configuration not stated) | > 300 | – | – | – | – | – | – | – | – | – | – | – | – | – | – | – | –
Cc1noc(C)c1Cn1c(=O)nc(-c2ccccc2)c2c3c(sc21)CCCCC3 | 140 | – | – | – | – | – | 81.2 | – | – | – | 84.4 | – | – | – | – | – | –
Cc1noc(C)c1Cn1c(=O)nc(-c2ccc(Cl)cc2)c2c3c(sc21)CC(C(C)(C)C)CC3 (configuration not stated) | 10.4 | 13.6 | 66.5 | 26.4 | 78.3 | 2.4 | 23.4 | 18.9 | 26.3 | 33.8 | – | – | – | – | – | – | –
O=c1nc(-c2ccc(Cl)cc2)c2c3c(sc2n1Cc1cnc(Cl)s1)CC(c1ccccc1)CC3 (configuration not stated) | 98.2 | – | – | – | – | – | 14.5 | – | – | – | 44.9 | – | – | – | – | – | –
COc1cc(OC)c2c(=O)[nH]c(-c3cc(C)c(OCCO)c(C)c3)nc2c1 [APABETALONE] | 79.7 | 241 | 53.1 | 103 | > 300 | – | – | 52 | 42 | 236 | – | – | – | – | inactive | > 100 | –
Cc1noc(C)c1Cn1c(=O)nc(-c2ccccc2)c2c3c(sc21)CC(C(C)(C)C)CC3 (configuration not stated) | 21.6 | 8 | 29.6 | 10.9 | > 100 | 8.2 | 41.2 | 21.3 | 23.1 | 20.1 | – | – | – | – | – | – | –
Cc1noc(C)c1Cn1c(=O)nc(-c2ccccc2)c2c3c(sc21)CCCC3 | 114 | – | – | – | – | – | 26.2 | – | – | – | 46.4 | – | – | – | – | – | –
Cn1c(=O)nc(-c2ccccc2)c2c3c(sc21)CCCC3 | > 300 | – | – | – | – | – | 66.2 | – | – | – | 42.6 | – | – | – | – | – | –
Cc1sc2c(c1C)C(c1ccc(Cl)cc1)=N[C@@H](CC(=O)OC(C)(C)C)c1nnc(C)n1-2 | 28.6 | 7.5 | 13.1 | 11.3 | 38 | – | – | 20.4 | 21.1 | 19.6 | – | – | – | – | Active | 54.2 | –
CNC(=O)Cn1c(=O)nc(-c2ccccc2)c2c3c(sc21)CCCC3 | > 300 | – | – | – | – | – | 3.1 | – | – | – | 38.5 | – | – | – | – | – | –
